# ChEMBL document CHEMBL5696442, “Discovery of type II inhibitors of TGFβ-activated kinase 1 (TAK1) and mitogen-activated protein kinase kinase kinase kinase 2 (MAP4K2)” (J Med Chem, 2015)
# Activity calls are given as the source filed them. No cut-off for these calls is given here.
# Legend:
# [1] = target: Serine/threonine-protein kinase 10 (Homo sapiens) (UniProt O94804); assay: Inhibition of LOK Lys2 labeling site in human A-375 cells at 5 uM by KiNativ Profiling analysis relative to control; assay type: cell-based
# [2] = target: Mitogen-activated protein kinase 11 (Homo sapiens) (UniProt Q15759); assay: Inhibition of p38 beta (unknown origin) at 1 uM by Ambit Kinomescan binding assay relative to control; values are per cent of control
# [3] = target: Ribosomal protein S6 kinase alpha-1 (Homo sapiens) (UniProt Q15418); assay: Inhibition of C-terminal RSK1 kinase domain 2 (unknown origin) at 1 uM by Ambit Kinomescan binding assay relative to control
# Method in brief: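 In vitro ATP-site competition binding assay against a panel of over 420 kinases (KinomeScan), with compound tested at 10 or 1 μM.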
# [4] = target: Serine/threonine-protein kinase 24 (Homo sapiens) (UniProt Q9Y6E0); assay: Inhibition of MST3 (unknown origin) at 1 uM by Ambit Kinomescan binding assay relative to control
# [5] = target: Glycogen synthase kinase-3 beta (Homo sapiens) (UniProt P49841); assay: Inhibition of GSK3B Lys2 labeling site in human A-375 cells at 0.5 uM by KiNativ Profiling analysis relative to control; assay type: cell-based
# [6] = target: Tyrosine-protein kinase ABL (Homo sapiens) (UniProt P00519+P42684); assay: Inhibition of ABL1/2 K1 labeling site in human Huh-7 cells at 1 uM by KiNativ Profiling analysis relative to control; assay type: cell-based
# [7] = target: Casein kinase I isoform delta (Homo sapiens) (UniProt P48730); assay: Inhibition of CSNK1D (unknown origin) at 10 uM by Ambit Kinomescan binding assay
# [8] = target: T1, Mitogen-activated protein kinase kinase kinase 5 (Homo sapiens) (UniProt Q99683); assay: Inhibition of ASK1 (unknown origin) at 10 uM by Ambit Kinomescan binding assay
# T1 sequence (whole entry): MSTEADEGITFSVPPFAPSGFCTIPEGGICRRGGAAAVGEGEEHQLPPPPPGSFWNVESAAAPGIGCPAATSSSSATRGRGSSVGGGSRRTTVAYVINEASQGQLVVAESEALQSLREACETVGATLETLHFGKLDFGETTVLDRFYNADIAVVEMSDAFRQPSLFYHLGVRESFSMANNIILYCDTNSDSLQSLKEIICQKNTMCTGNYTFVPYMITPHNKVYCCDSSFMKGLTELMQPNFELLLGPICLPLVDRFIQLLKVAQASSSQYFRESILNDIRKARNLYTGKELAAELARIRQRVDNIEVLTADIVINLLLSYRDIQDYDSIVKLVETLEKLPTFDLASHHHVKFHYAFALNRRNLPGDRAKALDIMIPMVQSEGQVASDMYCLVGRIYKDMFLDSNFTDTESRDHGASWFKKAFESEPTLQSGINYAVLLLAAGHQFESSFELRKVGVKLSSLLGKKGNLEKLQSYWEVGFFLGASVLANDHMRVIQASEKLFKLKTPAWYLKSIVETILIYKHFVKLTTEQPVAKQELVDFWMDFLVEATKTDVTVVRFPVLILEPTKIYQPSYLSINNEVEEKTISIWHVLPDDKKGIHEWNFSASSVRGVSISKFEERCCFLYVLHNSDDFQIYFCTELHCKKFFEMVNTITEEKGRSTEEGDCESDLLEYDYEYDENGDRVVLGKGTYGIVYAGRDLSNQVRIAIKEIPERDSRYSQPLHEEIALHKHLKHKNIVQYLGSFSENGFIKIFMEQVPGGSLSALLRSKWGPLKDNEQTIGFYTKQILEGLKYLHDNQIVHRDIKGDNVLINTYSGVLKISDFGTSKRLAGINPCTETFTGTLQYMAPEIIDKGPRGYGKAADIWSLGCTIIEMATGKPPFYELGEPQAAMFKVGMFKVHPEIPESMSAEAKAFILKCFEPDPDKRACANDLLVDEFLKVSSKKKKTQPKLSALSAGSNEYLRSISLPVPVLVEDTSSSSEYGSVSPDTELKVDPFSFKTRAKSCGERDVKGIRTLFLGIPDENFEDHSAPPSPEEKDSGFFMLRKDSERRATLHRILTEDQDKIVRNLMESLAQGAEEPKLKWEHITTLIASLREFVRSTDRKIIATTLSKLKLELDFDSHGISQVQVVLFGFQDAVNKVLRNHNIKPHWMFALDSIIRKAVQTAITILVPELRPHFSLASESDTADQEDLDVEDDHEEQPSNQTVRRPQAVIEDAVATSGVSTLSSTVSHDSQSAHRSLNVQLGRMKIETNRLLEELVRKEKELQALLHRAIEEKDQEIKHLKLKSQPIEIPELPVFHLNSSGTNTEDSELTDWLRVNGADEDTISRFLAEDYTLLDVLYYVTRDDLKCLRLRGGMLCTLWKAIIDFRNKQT
# [9] = target: T2, Serine/threonine-protein kinase TBK1 (Homo sapiens) (UniProt Q9UHD2); assay: Inhibition of TBK1 K1 labeling site in human Huh-7 cells at 1 uM by KiNativ Profiling analysis relative to control; assay type: cell-based
# T2 sequence (whole entry): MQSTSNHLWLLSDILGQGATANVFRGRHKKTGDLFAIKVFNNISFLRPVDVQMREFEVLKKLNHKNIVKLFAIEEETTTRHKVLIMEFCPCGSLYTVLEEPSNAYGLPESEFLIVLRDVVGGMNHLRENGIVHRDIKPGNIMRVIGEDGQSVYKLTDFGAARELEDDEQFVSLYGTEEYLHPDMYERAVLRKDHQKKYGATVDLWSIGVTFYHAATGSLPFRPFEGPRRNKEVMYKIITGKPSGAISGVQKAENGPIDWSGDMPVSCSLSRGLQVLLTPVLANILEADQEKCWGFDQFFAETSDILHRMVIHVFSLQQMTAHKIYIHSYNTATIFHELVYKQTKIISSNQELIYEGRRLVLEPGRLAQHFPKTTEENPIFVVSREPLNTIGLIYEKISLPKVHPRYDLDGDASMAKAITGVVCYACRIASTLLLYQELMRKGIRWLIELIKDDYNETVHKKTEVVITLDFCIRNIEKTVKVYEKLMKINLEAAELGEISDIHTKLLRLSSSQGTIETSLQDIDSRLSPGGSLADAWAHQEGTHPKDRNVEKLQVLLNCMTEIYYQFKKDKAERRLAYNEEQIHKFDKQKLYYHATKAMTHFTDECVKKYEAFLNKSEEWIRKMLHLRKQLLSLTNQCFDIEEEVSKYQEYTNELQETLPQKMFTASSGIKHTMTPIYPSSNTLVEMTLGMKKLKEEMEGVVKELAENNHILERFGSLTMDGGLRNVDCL
# [10] = target: Calcium/calmodulin-dependent protein kinase type II subunit alpha (Homo sapiens) (UniProt Q9UQM7); assay: Inhibition of CAMK2a K2 labeling site in human Huh-7 cells at 1 uM by KiNativ Profiling analysis relative to control; assay type: cell-based
# [11] = target: Proto-oncogene tyrosine-protein kinase Src (Homo sapiens, UniProt P12931); assay: Inhibition of SRC (unknown origin) at 10 uM by Ambit Kinomescan binding assay relative to control; values are per cent of control
# Tyrosine-protein kinase ABL (Homo sapiens), sequence (P00519 whole entry, looked up, canonical isoform): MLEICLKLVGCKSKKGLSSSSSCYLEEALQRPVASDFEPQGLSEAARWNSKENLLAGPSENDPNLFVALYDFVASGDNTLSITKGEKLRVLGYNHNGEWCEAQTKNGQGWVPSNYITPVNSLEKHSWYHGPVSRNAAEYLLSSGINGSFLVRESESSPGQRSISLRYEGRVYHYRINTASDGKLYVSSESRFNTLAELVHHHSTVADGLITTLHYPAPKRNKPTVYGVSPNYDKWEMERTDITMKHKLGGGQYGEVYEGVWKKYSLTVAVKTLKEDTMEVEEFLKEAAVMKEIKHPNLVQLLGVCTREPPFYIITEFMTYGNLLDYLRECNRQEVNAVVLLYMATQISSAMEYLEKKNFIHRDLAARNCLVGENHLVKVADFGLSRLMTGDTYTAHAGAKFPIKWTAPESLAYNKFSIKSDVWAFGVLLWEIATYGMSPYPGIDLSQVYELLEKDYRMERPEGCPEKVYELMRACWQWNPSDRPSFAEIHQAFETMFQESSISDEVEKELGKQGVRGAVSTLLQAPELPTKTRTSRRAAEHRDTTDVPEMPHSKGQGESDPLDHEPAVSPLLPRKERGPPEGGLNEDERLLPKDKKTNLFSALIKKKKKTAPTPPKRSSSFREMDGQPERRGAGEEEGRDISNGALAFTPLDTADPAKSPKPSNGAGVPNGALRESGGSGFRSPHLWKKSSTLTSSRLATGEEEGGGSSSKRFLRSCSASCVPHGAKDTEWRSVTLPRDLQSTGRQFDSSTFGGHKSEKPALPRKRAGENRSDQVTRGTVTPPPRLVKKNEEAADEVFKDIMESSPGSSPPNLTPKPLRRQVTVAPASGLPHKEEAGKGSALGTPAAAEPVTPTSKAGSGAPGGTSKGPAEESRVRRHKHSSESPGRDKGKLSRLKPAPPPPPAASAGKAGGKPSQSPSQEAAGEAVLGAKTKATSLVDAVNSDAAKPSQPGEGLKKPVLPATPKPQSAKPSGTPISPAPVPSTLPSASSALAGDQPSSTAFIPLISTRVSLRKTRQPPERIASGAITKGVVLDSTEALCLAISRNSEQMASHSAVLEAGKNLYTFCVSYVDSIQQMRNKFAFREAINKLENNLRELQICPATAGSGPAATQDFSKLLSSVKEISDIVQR
# Tyrosine-protein kinase ABL (Homo sapiens), sequence (P42684 whole entry, looked up, canonical isoform): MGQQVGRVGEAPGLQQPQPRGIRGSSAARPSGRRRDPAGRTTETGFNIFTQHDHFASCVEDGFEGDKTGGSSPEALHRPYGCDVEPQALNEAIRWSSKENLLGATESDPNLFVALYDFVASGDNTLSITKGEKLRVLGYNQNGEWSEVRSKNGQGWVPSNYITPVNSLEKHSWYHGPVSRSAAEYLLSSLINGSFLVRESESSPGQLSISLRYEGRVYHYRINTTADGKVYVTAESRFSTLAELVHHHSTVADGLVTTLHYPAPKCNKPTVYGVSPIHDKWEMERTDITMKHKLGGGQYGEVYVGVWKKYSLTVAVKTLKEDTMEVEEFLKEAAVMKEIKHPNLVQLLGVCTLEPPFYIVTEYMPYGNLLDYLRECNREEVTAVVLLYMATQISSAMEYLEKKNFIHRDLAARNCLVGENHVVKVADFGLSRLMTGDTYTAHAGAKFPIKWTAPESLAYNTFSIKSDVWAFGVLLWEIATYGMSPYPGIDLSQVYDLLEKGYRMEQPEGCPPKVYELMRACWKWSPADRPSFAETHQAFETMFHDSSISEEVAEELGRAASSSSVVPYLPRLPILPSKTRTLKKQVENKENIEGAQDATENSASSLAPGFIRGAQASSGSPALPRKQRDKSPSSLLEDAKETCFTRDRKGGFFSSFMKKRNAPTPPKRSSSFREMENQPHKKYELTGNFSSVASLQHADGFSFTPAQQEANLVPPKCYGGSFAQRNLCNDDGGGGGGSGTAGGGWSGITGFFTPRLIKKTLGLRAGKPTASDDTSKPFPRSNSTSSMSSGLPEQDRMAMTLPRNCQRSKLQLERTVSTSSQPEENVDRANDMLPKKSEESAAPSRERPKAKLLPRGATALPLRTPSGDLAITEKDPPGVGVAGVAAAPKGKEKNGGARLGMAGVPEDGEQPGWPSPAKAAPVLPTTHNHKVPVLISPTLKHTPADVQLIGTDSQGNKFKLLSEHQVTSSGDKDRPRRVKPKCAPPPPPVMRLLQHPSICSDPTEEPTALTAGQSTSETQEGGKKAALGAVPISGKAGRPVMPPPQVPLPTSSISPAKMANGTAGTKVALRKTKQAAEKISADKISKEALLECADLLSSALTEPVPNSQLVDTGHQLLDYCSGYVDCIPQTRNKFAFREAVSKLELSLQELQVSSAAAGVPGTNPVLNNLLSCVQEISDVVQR
# Serine/threonine-protein kinase 24 (Homo sapiens), sequence (Q9Y6E0 whole entry, looked up): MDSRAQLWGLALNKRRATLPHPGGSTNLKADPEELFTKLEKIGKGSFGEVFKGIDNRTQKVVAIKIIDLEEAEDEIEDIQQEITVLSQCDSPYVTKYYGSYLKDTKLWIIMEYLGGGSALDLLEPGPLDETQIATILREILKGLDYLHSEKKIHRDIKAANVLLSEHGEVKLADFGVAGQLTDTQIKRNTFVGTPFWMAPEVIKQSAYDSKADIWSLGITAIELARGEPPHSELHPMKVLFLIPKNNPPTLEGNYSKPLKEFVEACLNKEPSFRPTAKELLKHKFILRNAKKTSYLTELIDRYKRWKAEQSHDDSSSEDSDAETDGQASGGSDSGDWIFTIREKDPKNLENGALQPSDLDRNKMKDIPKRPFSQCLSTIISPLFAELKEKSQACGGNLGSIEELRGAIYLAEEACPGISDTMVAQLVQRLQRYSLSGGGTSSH
# Ribosomal protein S6 kinase alpha-1 (Homo sapiens), sequence (Q15418 whole entry, the tested form may be a part): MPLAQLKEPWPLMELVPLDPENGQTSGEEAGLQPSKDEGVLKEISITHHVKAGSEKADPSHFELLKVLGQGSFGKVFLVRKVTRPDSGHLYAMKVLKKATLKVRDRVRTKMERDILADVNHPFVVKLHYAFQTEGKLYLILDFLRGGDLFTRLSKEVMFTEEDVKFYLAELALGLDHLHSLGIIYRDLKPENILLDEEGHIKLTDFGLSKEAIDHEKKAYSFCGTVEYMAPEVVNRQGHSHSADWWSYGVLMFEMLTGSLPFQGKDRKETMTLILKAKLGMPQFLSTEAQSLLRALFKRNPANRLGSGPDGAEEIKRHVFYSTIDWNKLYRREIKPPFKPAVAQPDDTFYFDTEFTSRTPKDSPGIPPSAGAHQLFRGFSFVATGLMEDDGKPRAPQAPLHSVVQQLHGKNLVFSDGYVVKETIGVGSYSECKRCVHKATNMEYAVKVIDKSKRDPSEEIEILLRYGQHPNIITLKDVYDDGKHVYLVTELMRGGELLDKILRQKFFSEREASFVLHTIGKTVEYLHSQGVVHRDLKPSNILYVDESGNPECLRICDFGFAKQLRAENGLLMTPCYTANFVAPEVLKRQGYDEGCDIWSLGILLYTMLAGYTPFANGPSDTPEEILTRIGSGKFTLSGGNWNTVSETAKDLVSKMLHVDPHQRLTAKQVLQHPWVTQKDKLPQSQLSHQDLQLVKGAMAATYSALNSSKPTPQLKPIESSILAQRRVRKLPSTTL
# Casein kinase I isoform delta (Homo sapiens), sequence (P48730 whole entry, looked up, canonical isoform): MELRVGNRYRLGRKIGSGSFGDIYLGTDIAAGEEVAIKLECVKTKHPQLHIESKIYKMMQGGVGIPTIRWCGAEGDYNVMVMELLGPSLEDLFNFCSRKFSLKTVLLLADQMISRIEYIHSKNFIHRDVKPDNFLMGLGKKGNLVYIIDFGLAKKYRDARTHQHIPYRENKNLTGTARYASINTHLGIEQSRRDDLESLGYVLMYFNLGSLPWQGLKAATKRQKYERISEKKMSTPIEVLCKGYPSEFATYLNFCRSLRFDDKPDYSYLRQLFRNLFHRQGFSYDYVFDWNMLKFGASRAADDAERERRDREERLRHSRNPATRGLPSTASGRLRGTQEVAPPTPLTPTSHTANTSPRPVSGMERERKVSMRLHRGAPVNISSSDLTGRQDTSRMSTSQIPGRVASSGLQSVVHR
# Glycogen synthase kinase-3 beta (Homo sapiens), sequence (P49841 whole entry, looked up): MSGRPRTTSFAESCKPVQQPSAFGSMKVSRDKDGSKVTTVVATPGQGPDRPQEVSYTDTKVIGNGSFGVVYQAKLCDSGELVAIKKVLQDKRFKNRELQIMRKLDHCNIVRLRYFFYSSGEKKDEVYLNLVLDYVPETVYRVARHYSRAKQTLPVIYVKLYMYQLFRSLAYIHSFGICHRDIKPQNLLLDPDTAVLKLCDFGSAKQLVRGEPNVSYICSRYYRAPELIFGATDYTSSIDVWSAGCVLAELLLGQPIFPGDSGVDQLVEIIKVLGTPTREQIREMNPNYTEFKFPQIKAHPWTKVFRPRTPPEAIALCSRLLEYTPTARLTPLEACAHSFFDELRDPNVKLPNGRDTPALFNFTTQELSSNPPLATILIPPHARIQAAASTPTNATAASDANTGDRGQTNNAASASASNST
# Mitogen-activated protein kinase 11 (Homo sapiens), sequence (Q15759 whole entry, the tested form may be a part): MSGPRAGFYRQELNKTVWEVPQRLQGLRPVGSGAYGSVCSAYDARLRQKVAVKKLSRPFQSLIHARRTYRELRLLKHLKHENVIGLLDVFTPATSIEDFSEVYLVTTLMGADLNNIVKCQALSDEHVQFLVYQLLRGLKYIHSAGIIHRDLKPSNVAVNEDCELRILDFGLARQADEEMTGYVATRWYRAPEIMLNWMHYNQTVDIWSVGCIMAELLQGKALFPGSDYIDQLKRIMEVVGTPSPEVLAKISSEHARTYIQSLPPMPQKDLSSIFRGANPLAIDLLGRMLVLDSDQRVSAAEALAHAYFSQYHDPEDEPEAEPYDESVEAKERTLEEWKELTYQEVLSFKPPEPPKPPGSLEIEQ
compound,measurement,setting,value
CCN1CCN(Cc2ccc(NC(=O)c3ccc(C)c(/C=C/c4cnc5[nH]ccc5c4OC)c3)cc2C(F)(F)F)CC1,inhibition,[1],77.4%
same,percent of control,[2],0.3%
same,inhibition,[3],50%
same,inhibition,[4],75%
same,inhibition,[5],34.9%
CCN1CCN(Cc2ccc(NC(=O)c3ccc(C)c(Oc4ccnc5[nH]ccc45)c3)cc2C(F)(F)F)CC1,inhibition,[6],16.4%
same,inhibition,[7],inactive
same,inhibition,[8],inactive
same,inhibition,[9],-9.5%
same,inhibition,[10],5.8%
same,residual activity,[11],0.2%
